Experimental data from ChEMBL document CHEMBL1153864, “Phase transfer catalyzed synthesis of bis-quinolines: antileishmanial activity in experimental visceral leishmaniasis and in vitro antibacterial evaluation” (Eur J Med Chem, 2009).
Active and inactive are the calls of the source.

How the values were obtained:
Vibrio cholerae [1] = experiment: Antibacterial activity against Vibrio cholerae 582 at 5 ug/ml after 24 hrs by agar dilution method; format: functional; conditions: Vibrio cholerae, 582, 24 h
Vibrio cholerae [2] = experiment: Antibacterial activity against Vibrio cholerae 582 at 10 ug/ml after 24 hrs by agar dilution method; format: functional; conditions: Vibrio cholerae, 582, 24 h
Escherichia coli [3] = experiment: Antibacterial activity against Escherichia coli K-12 Row at 50 ug/ml after 24 hrs by agar dilution method; format: functional
Summary of the method: (§1)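 Agar dilution MIC. Compound dissolved in sterile 0.2% DMSO, diluted in distilled water and mixed into molten nutrient agar (pH 7.2–7.4) at 5, 10, 25, 50; plate with 0.2% DMSO as control. Gram-positives grown 18 h in nutrient broth, Gram-negatives in peptone water. Stationary-phase suspension set to 0.5 McFarland, diluted 1:100, spot-inoculated at about 10^5 CFU per loopful. Plates held 24 h at 37 °C (up to 72 h if needed). MIC is the lowest level with no growth.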

Vibrio cholerae [4] = experiment: Antibacterial activity against Vibrio cholerae 569B at 25 ug/ml after 24 hrs by agar dilution method; format: functional
Shigella dysenteriae [5] = experiment: Antibacterial activity against Shigella dysenteriae 6 NCTC 100/54 after 24 hrs by agar dilution method; format: functional; conditions: 6 NCTC 100/54, 24 h
Bacillus licheniformis [6] = experiment: Antibacterial activity against […] Bacillus licheniformis NCTC 10341 at 5 ug/ml after 24 hrs by agar dilution method; format: functional, organism-based; summary of the method: as §1
Salmonella typhimurium [7] = experiment: Antibacterial activity against Salmonella Typhimurium NCTC 74 at 50 ug/ml after 24 hrs by agar dilution method; format: functional, Salmonella enterica subsp. enterica serovar Typhimurium; conditions: Salmonella enterica, NCTC 74, 24 h; summary of the method: as §1
Shigella dysenteriae [8] = experiment: Antibacterial activity against Shigella dysenteriae 7 NCTC 519/66 at 50 ug/ml after 24 hrs by agar dilution method; format: functional; conditions: 7 NCTC 519/66, 24 h
Pseudomonas aeruginosa [9] = experiment: Antibacterial activity against Pseudomonas aeruginosa ATCC 27853 after 24 hrs by agar dilution method; format: functional; conditions: ATCC 27853, 24 h; summary of the method: as §1
Mus musculus [10] = experiment: Toxicity in BALB/c mouse assessed as effect on serum glutamate pyruvate transaminase levels at 5.5 mg/kg, ip administered two times per week for 4 weeks; format: organism-based; set-up: dose 5.5 mg/kg, route intraperitoneal; conditions: in vivo, 672 h
Summary of the method: (§2)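 Normal BALB/c mice were dosed ip twice per week for 4 weeks. Blood was collected one month after treatment, and serum SGPT and SGOT (IU/l) and blood urea (mg/dl) were measured with commercial kits and compared with untreated normal mice.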

Macrophage = experiment: Induction of nitric oxide production in Leishmania donovani MHOM/IN/1983/AG83 infected golden Syrian hamster peritoneal macrophages; format: functional, cell-based; conditions: Mesocricetus auratus
Staphylococcus aureus [11] = experiment: Antibacterial activity against Staphylococcus aureus ML6 at 25 ug/ml after 24 hrs by agar dilution method; format: functional; conditions: ML6, 24 h; summary of the method: as §1
Staphylococcus aureus [12] = experiment: Antibacterial activity against Staphylococcus aureus ML145 ug/ml after 24 hrs by agar dilution method; format: functional; conditions: ML145, 24 h; summary of the method: as §1
[13] = Down regulation of IL6 release Leishmania donovani MHOM/IN/1983/AG83 infected bacterial liposaccharide-stimulated golden Syrian hamster peritoneal macrophages; format: functional, cell-based; conditions: Mesocricetus auratus; Macrophage
Escherichia coli [14] = experiment: Antibacterial activity against Escherichia coli K-12 Row at 10 ug/ml after 24 hrs by agar dilution method; format: functional, organism-based; summary of the method: as §1
Pseudomonas aeruginosa [15] = experiment: Antibacterial activity against Pseudomonas aeruginosa ATCC 27853 at 10 ug/ml after 24 hrs by agar dilution method; format: functional, organism-based; summary of the method: as §1
Leishmania donovani [16] = experiment: Antileishmanial activity against Leishmania donovani MHOM/IN/1983/AG83 promastigotes assessed as induction of kinetoplast enlargement at 2 ug/ml after 2 hrs by transmission electron microscopy; format: functional, organism-based
Summary of the method: (§3)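 Log-phase promastigotes, grown at 22 °C in M199 with 10% FBS, were exposed for 2 h to the compound; controls received 0.1% DMSO alone. Cells were then sectioned, stained on copper grids with uranyl acetate and lead acetate for 10-15 min each, and examined by TEM for ultrastructural changes.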

Staphylococcus aureus [17] = experiment: Antibacterial activity against Staphylococcus aureus ML6 at 10 ug/ml after 24 hrs by agar dilution method; format: functional; conditions: ML6, 24 h; summary of the method: as §1
Mus musculus [18] = experiment: Toxicity in BALB/c mouse assessed as effect on serum glutamate oxaloacetate transaminase levels at 5.5 mg/kg, ip administered two times per week for 4 weeks; format: organism-based; set-up: dose 5.5 mg/kg, route intraperitoneal; conditions: in vivo, 672 h; summary of the method: as §2
Escherichia coli [19] = experiment: Antibacterial activity against Escherichia coli K-12 Row after 24 hrs by agar dilution method; format: functional; summary of the method: as §1
Leishmania donovani [20] = experiment: Antileishmanial activity against Leishmania donovani MHOM/IN/1983/AG83 promastigotes infected BALB/c mouse assessed as spleen weight at 12.5 mg/kg, ip administered two times per week for 4 weeks; format: functional; conditions: route intraperitoneal
Summary of the method: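 BALB/c mice (4-6 weeks) were infected iv with 2 × 10^7 freshly transformed promastigotes. One month later, groups were dosed ip in 0.2% Tween 80 in PBS (0.02 M), twice weekly for one month (8 doses); controls got vehicle only. Mice were killed one month post-treatment and spleen and liver were weighed. Parasite load came from Giemsa impression smears as organ weight (mg) × amastigotes per cell nucleus × 2 × 10^5. Values are mean ± S.E. of 5 mice; unpaired t-test.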

Proteus mirabilis [21] = experiment: Antibacterial activity against Proteus mirabilis 175 at 10 ug/ml after 24 hrs by agar dilution method; format: functional, organism-based; summary of the method: as §1
Proteus mirabilis [22] = experiment: Antibacterial activity against Proteus mirabilis 7 after 24 hrs by agar dilution method; format: functional; conditions: Proteus mirabilis, 7, 24 h; summary of the method: as §1
Proteus mirabilis [23] = experiment: Antibacterial activity against Proteus mirabilis 175 at 5 ug/ml after 24 hrs by agar dilution method; format: functional, organism-based; summary of the method: as §1
Shigella dysenteriae [24] = experiment: Antibacterial activity against Shigella dysenteriae 7 NCTC 519/66 at 5 ug/ml after 24 hrs by agar dilution method; format: functional, organism-based
Leishmania donovani [25] = experiment: Antileishmanial activity against Leishmania donovani MHOM/IN/1983/AG83 amastigotes by Giemsa staining; format: functional, organism-based
Summary of the method: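 Peritoneal macrophages from thioglycolate-elicited exudate (~2×10^6/ml), adhered overnight on coverslips in RPMI-1640 + 10% FBS at 37 °C, 5% CO2. Infected 6 h with stationary-phase AG83 promastigotes (2×10^7/ml), washed, then exposed 24 h to 0.5, 1, 3, 5, 10 compound. Methanol-fixed, Giemsa-stained; amastigotes per 200 macrophages counted against untreated controls.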

Leishmania donovani [26] = experiment: Antileishmanial activity against Leishmania donovani MHOM/IN/1983/AG83 promastigotes assessed as induction of vacuolization at 11.5 ug/ml after 2 hrs by transmission electron microscopy; format: functional, organism-based; summary of the method: as §3
Proteus mirabilis [27] = experiment: Antibacterial activity against Proteus mirabilis 7 at 25 ug/ml after 24 hrs by agar dilution method; format: functional, organism-based; summary of the method: as §1
Shigella dysenteriae [28] = experiment: Antibacterial activity against Shigella dysenteriae 6 NCTC 100/54 at 25 ug/ml after 24 hrs by agar dilution method; format: functional, organism-based
Bacillus licheniformis [29] = experiment: Antibacterial activity against […] Bacillus licheniformis NCTC 10341 at 50 ug/ml after 24 hrs by agar dilution method; format: functional; conditions: NCTC 10341, 24 h; summary of the method: as §1
Mus musculus [30] = experiment: Toxicity in BALB/c mouse assessed as effect on blood urea levels at 12.5 mg/kg, ip administered two times per week for 4 weeks; format: organism-based; set-up: dose 12.5 mg/kg, route intraperitoneal; conditions: in vivo, 672 h; summary of the method: as §2
Salmonella typhimurium [31] = experiment: Antibacterial activity against Salmonella Typhimurium NCTC 74 at 10 ug/ml after 24 hrs by agar dilution method; format: functional, organism-based; conditions: Salmonella enterica subsp. enterica serovar Typhimurium; summary of the method: as §1
Proteus mirabilis [32] = experiment: Antibacterial activity against Proteus mirabilis 7 at 50 ug/ml after 24 hrs by agar dilution method; format: functional; conditions: Proteus mirabilis, 7, 24 h; summary of the method: as §1

Clc1ccc(OCOc2ccc(Cl)c3cccnc23)c2ncccc12
inactive: Activity (Bacillus licheniformis [6]) | Activity (Escherichia coli [14]) | Activity (Pseudomonas aeruginosa [15]) | Activity (Proteus mirabilis [21]) | Activity (Proteus mirabilis [23]) | Activity (Shigella dysenteriae [24]) | Activity (Proteus mirabilis [27]) | Activity (Shigella dysenteriae [28]) | Activity (Salmonella typhimurium [31])
25 mg/L: MIC (Pseudomonas aeruginosa [9])
Non-toxic: Activity (Mus musculus [10]) | Activity (Mus musculus [18]) | Activity (Mus musculus [30])
50 mg/L: MIC (Shigella dysenteriae [5]) | MIC (Escherichia coli [19]) | MIC (Proteus mirabilis [22])
active: Activity (Macrophage) | Activity [13] | Activity (Leishmania donovani [16]) | Activity (Leishmania donovani [26])
5 mg/L: MIC (Staphylococcus aureus [12])
90 mg: Activity (Leishmania donovani [20])
2.1 mg/L: IC50 (Leishmania donovani [25])
100%: inhibition at 5 µg/mL (Vibrio cholerae [1]) | inhibition at 10 µg/mL (Vibrio cholerae [2]) | inhibition at 50 µg/mL (Escherichia coli [3]) | inhibition at 25 µg/mL (Vibrio cholerae [4]) | inhibition at 50 µg/mL (Salmonella typhimurium [7]) | inhibition at 50 µg/mL (Shigella dysenteriae [8]) | inhibition at 25 µg/mL (Staphylococcus aureus [11]) | inhibition at 10 µg/mL (Staphylococcus aureus [17]) | inhibition at 50 µg/mL (Bacillus licheniformis [29]) | inhibition at 50 µg/mL (Proteus mirabilis [32])
